{
  "source": "ChEMBL document CHEMBL4229410",
  "about": "“Facile construction of fused benzimidazole-isoquinolinones that induce cell-cycle arrest and apoptosis in colorectal cancer cells” (Bioorg Med Chem, 2018)",
  "key": {"HT-29 [1]": {"tested_on": "HT-29", "assay": "Induction of apoptosis in human HT-29 cells assessed as late apoptotic cells at 50 uM after 48 hrs by Annexin-V-FITC/propidium iodide staining based flow cytometry (reference value: 4.1%)", "assay_type": "functional"}, "SRSF protein kinase 3": {"molecular_target": "SRSF protein kinase 3 (Homo sapiens, UniProt Q9UPE1)", "assay": "Inhibition of human SRPK3 (P41 to P567 residues) expressed in bacterial expression system assessed as residual activity at 5 uM by KINOMEscan assay relative to control"}, "[2]": {"molecular_target": "Mast/stem cell growth factor receptor Kit (Homo sapiens, UniProt P10721, D816V)", "sequence (P10721 26-976 D816V limits assumed)": "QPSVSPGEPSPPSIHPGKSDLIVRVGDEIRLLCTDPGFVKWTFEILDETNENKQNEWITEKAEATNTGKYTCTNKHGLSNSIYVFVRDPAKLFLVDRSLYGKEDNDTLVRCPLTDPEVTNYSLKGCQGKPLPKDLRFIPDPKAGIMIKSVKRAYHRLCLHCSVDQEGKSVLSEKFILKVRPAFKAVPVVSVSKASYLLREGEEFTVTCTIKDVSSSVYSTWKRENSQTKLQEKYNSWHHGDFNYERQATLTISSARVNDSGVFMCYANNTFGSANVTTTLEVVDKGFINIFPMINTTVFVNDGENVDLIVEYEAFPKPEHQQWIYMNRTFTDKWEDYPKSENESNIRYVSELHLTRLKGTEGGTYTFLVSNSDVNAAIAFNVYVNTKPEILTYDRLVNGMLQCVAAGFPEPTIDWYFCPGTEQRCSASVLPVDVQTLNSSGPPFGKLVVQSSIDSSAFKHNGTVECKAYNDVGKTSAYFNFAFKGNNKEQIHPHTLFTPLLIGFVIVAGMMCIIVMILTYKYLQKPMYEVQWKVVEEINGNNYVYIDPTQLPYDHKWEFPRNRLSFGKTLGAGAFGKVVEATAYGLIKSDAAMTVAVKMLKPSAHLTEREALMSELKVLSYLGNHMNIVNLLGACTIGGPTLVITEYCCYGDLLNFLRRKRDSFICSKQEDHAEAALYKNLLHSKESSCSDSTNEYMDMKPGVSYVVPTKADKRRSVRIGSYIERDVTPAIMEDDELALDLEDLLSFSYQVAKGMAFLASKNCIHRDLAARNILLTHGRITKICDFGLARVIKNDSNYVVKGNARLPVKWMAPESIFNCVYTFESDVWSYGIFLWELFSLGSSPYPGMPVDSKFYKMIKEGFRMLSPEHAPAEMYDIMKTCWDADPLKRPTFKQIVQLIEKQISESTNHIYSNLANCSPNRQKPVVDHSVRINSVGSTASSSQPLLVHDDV", "assay": "Binding affinity to human KIT (I571 to D952 residues) D816V mutant expressed in bacterial expression system by KINOMEscan assay"}, "[3]": {"molecular_target": "Serine/threonine-protein kinase PAK 2 (Homo sapiens, UniProt Q13177)", "assay": "Binding affinity to partial length human PAK2 (P151 to R525 residues) expressed in bacterial expression system by KINOMEscan assay"}, "HT-29 [4]": {"tested_on": "HT-29", "assay": "Cell cycle arrest in human HT-29 cells assessed as accumulation at G1-phase at 75 uM after 48 hrs by propidium iodide staining based flow cytometry (reference value: 41.86%)", "assay_type": "functional"}, "[5]": {"molecular_target": "Serine/threonine-protein kinase PLK1 (Homo sapiens, UniProt P53350)", "assay": "Binding affinity to human PLK1 (A33 to F325 residues) expressed in mammalian expression system by KINOMEscan assay"}, "Aurora kinase A": {"molecular_target": "Aurora kinase A (Homo sapiens, UniProt O14965)", "sequence (O14965 whole entry, the tested form may be a part)": "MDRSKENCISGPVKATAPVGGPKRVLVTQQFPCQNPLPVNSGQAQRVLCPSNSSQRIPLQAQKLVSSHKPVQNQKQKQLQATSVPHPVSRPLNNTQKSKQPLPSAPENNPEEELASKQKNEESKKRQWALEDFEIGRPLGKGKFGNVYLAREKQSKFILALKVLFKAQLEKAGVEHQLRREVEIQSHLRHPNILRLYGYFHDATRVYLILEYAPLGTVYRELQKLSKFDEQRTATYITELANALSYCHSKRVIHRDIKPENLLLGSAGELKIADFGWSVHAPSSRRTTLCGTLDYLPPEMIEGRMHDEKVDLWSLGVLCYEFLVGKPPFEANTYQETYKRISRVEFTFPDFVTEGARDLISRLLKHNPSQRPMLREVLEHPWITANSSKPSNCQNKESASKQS", "assay": "Binding affinity to human AURKA (E122 to K401 residues) expressed in mammalian expression system by KINOMEscan assay"}, "[6]": {"molecular_target": "Tyrosine-protein kinase ABL1 (Homo sapiens, UniProt P00519)", "sequence (P00519 whole entry, the tested form may be a part)": "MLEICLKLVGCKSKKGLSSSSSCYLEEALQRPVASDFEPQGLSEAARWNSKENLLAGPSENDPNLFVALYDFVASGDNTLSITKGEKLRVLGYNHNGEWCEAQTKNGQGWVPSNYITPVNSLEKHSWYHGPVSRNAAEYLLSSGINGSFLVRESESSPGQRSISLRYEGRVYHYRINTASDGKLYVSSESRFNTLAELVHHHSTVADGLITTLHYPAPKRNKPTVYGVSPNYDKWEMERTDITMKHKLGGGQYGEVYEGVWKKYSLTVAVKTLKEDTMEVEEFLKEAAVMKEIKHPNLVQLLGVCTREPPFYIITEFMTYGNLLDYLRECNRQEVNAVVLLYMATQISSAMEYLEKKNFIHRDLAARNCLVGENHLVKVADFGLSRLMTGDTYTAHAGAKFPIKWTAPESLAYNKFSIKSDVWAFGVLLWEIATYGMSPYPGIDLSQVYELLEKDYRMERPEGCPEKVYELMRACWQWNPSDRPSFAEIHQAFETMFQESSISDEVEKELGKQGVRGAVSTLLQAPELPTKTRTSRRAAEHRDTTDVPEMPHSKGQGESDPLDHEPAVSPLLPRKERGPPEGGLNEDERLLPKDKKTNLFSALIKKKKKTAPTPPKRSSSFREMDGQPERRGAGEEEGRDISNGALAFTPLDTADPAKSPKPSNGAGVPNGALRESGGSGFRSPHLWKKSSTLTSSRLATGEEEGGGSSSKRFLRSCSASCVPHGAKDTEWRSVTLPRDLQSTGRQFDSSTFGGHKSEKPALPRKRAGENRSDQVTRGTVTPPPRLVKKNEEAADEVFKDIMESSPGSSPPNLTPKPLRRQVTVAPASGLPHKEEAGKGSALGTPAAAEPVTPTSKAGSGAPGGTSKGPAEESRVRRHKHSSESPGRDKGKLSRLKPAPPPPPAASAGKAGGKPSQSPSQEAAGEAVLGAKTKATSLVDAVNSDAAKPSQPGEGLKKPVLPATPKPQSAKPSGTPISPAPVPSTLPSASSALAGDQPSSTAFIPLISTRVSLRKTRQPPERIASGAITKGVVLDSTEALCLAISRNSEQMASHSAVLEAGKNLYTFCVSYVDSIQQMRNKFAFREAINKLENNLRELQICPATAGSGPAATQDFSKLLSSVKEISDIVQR", "assay": "Binding affinity to human phosphorylated ABL1 (S229 to K512 residues) expressed in mammalian expression system by KINOMEscan assay"}, "[7]": {"molecular_target": "Serine/threonine-protein kinase Chk1 (Homo sapiens, UniProt O14757)", "assay": "Binding affinity to human CHEK1 (M1 to G289 residues) expressed in bacterial expression system by KINOMEscan assay"}, "HT-29 [8]": {"tested_on": "HT-29", "assay": "Induction of apoptosis in human HT-29 cells assessed as early apoptotic cells at 25 uM after 48 hrs by Annexin-V-FITC/propidium iodide staining based flow cytometry (reference value: 1%)", "assay_type": "functional"}, "HT-29 [9]": {"tested_on": "HT-29", "assay": "Induction of apoptosis in human HT-29 cells after 48 hrs by Annexin-V-FITC/propidium iodide staining based flow cytometry", "assay_type": "functional, cell-based"}, "[10]": {"molecular_target": "Tyrosine-protein kinase JAK2 (Homo sapiens, UniProt O60674)", "assay": "Binding affinity to human JAK2 JH1 catalytic domain (A829 to G1132 residues) expressed in mammalian expression system by KINOMEscan assay"}, "[11]": {"molecular_target": "Inhibitor of nuclear factor kappa-B kinase subunit alpha (Homo sapiens, UniProt O15111)", "assay": "Binding affinity to full length human IKKalpha (M1 to E745 residues) expressed in mammalian expression system by KINOMEscan assay"}, "HT-29 [12]": {"tested_on": "HT-29", "assay": "Effect on total AKT expression in human HT-29 cells up to 75 uM after 48 hrs by Western blot analysis", "assay_type": "ADME, cell-based", "conditions": "ht-29, 48 h", "in_short": "(§1)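 HT29 or SW620 cells were treated at 0, 25, 50 and 75 μM for 48 h and lysed in RIPA with protease and phosphatase inhibitors. Protein was quantified by BCA. 50 μg lysate was run on 8–15% SDS-PAGE and transferred to PVDF. Blocking was 5% BSA/TBST for 2 h; primary antibodies were applied overnight at 4 °C, then HRP secondary 1 h at room temperature.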"}, "[13]": {"molecular_target": "Platelet-derived growth factor receptor beta (Homo sapiens, UniProt P09619)", "assay": "Inhibition of human PDGFRB (V582 to Y1009 residues) expressed in bacterial expression system assessed as residual activity at 5 uM by KINOMEscan assay relative to control"}, "HT-29 [14]": {"tested_on": "HT-29", "assay": "Cell cycle arrest in human HT-29 cells assessed as accumulation at G2-phase at 25 uM after 48 hrs by propidium iodide staining based flow cytometry (reference value: 15.45%)", "assay_type": "functional"}, "[15]": {"molecular_target": "Protein kinase C epsilon type (Homo sapiens) (UniProt Q02156)", "assay": "Inhibition of human PRKCE (A378 to P737 residues) expressed in mammalian expression system assessed as residual activity at 5 uM by KINOMEscan assay relative to control"}, "SW-620 [16]": {"tested_on": "SW-620", "assay": "Cell cycle arrest in human SW620 cells assessed as increase in accumulation at G2/M-phase after 48 hrs by propidium iodide staining based flow cytometry", "assay_type": "functional"}, "SW-620 [17]": {"tested_on": "SW-620", "assay": "Induction of apoptosis in human SW620 cells assessed as increase in PARP activation after 48 hrs by Western blot analysis", "assay_type": "functional, cell-based"}, "[18]": {"molecular_target": "TGF-beta receptor type-1 (Homo sapiens) (UniProt P36897)", "assay": "Inhibition of human TGFBR1 (D179 to M503 residues) expressed in bacterial expression system assessed as residual activity at 5 uM by KINOMEscan assay relative to control"}, "[19]": {"molecular_target": "Serine/threonine-protein kinase 32C (Homo sapiens, UniProt Q86UX6)", "assay": "Inhibition of human YANK3 (M68 to G486 residues) expressed in bacterial expression system assessed as residual activity at 5 uM by KINOMEscan assay relative to control"}, "[20]": {"molecular_target": "T1, Mast/stem cell growth factor receptor Kit (Homo sapiens, UniProt P10721)", "T1 sequence (P10721 whole entry, the tested form may be a part)": "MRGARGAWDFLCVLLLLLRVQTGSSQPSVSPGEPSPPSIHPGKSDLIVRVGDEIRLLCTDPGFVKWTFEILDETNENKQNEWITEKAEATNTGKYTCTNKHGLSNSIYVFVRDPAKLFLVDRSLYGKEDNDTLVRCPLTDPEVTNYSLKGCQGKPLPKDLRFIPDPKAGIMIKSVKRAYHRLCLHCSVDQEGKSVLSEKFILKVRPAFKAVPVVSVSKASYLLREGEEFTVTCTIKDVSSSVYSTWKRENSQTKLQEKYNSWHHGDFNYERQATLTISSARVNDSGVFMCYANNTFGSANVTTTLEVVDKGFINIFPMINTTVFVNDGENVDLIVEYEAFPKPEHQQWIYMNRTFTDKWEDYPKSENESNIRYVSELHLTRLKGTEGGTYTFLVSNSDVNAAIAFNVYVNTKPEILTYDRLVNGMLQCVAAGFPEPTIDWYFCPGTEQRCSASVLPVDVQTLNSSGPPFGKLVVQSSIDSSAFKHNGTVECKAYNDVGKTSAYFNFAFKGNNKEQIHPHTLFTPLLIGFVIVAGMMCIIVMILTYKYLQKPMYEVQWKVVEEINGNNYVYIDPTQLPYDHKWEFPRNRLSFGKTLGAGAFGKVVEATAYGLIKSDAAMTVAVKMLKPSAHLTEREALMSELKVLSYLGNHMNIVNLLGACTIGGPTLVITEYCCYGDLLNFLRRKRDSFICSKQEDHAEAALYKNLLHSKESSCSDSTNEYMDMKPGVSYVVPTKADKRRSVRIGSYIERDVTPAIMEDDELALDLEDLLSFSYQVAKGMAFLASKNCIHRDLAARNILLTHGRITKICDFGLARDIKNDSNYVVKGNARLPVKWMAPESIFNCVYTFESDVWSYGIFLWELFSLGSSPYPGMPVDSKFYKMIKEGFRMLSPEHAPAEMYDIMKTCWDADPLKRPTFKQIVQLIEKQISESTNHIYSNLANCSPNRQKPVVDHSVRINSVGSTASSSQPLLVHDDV", "assay": "Binding affinity to human KIT (I571 to D952 residues) expressed in bacterial expression system by KINOMEscan assay"}, "SW-620 [21]": {"tested_on": "SW-620", "assay": "Cell cycle arrest in human SW620 cells assessed as accumulation at G2-phase at 75 uM after 48 hrs by propidium iodide staining based flow cytometry (reference value: 14.08%)", "assay_type": "functional"}, "[22]": {"molecular_target": "T1, Mast/stem cell growth factor receptor Kit", "assay": "Inhibition of human KIT (I571 to D952 residues) expressed in bacterial expression system assessed as residual activity at 5 uM by KINOMEscan assay relative to control"}, "[23]": {"molecular_target": "Cyclin-dependent kinase 2 (Homo sapiens, UniProt P24941)", "assay": "Inhibition of full length human CDK2 (M1 to L298 residues) expressed in bacterial expression system assessed as residual activity at 5 uM by KINOMEscan assay relative to control"}, "[24]": {"molecular_target": "Mitogen-activated protein kinase 10 (Homo sapiens, UniProt P53779)", "assay": "Binding affinity to human JNK3 (V28 to Q422 residues) expressed in mammalian expression system by KINOMEscan assay"}, "[25]": {"molecular_target": "Fibroblast growth factor receptor 3 (Homo sapiens, UniProt P22607)", "assay": "Inhibition of partial length human FGFR3 (R442 to S771 residues) expressed in bacterial expression system assessed as residual activity at 5 uM by KINOMEscan assay relative to control"}, "[26]": {"molecular_target": "Serine/threonine-protein kinase PAK 4 (Homo sapiens, UniProt O96013)", "sequence (O96013 whole entry, the tested form may be a part)": "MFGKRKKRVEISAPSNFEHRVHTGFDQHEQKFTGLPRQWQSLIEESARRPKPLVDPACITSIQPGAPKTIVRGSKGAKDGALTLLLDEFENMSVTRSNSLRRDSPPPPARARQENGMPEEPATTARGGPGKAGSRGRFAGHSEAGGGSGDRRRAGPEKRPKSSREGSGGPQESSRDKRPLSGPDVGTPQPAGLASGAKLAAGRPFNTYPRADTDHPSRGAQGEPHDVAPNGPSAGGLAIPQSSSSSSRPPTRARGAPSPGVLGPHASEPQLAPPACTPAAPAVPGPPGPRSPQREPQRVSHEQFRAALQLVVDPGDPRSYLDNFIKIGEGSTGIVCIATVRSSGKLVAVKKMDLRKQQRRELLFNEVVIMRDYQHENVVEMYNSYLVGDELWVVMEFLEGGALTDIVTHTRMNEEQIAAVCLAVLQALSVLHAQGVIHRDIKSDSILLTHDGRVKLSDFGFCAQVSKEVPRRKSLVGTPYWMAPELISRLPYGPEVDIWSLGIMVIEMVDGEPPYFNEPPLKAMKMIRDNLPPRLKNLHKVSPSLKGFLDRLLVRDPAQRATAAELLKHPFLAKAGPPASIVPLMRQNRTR", "assay": "Binding affinity to partial length human PAK4 (Q144 to R438 residues) expressed in bacterial expression system by KINOMEscan assay"}, "HT-29 [27]": {"tested_on": "HT-29", "assay": "Induction of apoptosis in human HT-29 cells assessed as increase in PARP activation after 48 hrs by Western blot analysis", "assay_type": "functional, cell-based", "in_short": "as §1"}, "[28]": {"molecular_target": "Dual specificity tyrosine-phosphorylation-regulated kinase 1B (Homo sapiens, UniProt Q9Y463)", "sequence (Q9Y463 whole entry, the tested form may be a part)": "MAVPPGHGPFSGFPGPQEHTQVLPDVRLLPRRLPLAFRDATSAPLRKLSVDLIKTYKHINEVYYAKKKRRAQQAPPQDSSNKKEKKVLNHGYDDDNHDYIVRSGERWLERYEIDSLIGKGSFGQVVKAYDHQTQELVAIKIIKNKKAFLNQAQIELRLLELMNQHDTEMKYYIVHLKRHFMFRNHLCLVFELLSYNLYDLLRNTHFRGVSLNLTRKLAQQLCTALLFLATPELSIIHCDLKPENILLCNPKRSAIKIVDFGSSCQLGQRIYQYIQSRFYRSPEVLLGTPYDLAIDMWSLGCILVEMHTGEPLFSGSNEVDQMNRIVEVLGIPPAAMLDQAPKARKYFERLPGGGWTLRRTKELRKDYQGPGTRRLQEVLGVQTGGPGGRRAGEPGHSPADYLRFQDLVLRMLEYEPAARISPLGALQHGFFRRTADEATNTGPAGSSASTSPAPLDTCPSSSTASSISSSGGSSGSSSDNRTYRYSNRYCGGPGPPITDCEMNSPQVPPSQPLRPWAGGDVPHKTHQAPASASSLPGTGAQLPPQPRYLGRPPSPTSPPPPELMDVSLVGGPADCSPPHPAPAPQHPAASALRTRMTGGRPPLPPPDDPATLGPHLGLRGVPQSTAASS", "assay": "Binding affinity to full length human DYRK1B (M1 to S629 residues) expressed in bacterial expression system by KINOMEscan assay"}},
  "data": [
    {"smiles": "CC(C)CN(C(=O)c1cccnc1)c1c2ccccc2c(=O)n2c1[nH]c1ccccc12", "values": [
      {"measurement": "Activity", "setting": "HT-29 [1]", "value": 13.7, "unit": "%"},
      {"measurement": "Activity", "setting": "SRSF protein kinase 3", "value": 98, "unit": "%"},
      {"measurement": "Kd", "setting": "[2]", "value": "≥ 5", "unit": "µM"},
      {"measurement": "Kd", "setting": "[3]", "value": "≥ 5", "unit": "µM"},
      {"measurement": "Activity", "setting": "HT-29 [4]", "value": 43.36, "unit": "%"},
      {"measurement": "Kd", "setting": "[5]", "value": "≥ 5", "unit": "µM"},
      {"measurement": "Kd", "setting": "Aurora kinase A", "value": "≥ 5", "unit": "µM"},
      {"measurement": "Kd", "setting": "[6]", "value": "≥ 5", "unit": "µM"},
      {"measurement": "Kd", "setting": "[7]", "value": "≥ 5", "unit": "µM"},
      {"measurement": "Activity", "setting": "HT-29 [8]", "value": 0.9, "unit": "%"},
      {"measurement": "Activity", "setting": "HT-29 [9]", "value": "Dose-dependent effect"},
      {"measurement": "Kd", "setting": "[10]", "value": "≥ 5", "unit": "µM"},
      {"measurement": "Kd", "setting": "[11]", "value": "≥ 5", "unit": "µM"},
      {"measurement": "Activity", "setting": "HT-29 [12]", "value": "Non-Toxic"},
      {"measurement": "Activity", "setting": "[13]", "value": 100, "unit": "%"},
      {"measurement": "Activity", "setting": "HT-29 [14]", "value": 16.97, "unit": "%"},
      {"measurement": "Activity", "setting": "[15]", "value": 100, "unit": "%"},
      {"measurement": "Activity", "setting": "SW-620 [16]", "value": "Dose-dependent effect"},
      {"measurement": "Activity", "setting": "SW-620 [17]", "value": "Dose-dependent effect"},
      {"measurement": "Activity", "setting": "[18]", "value": 100, "unit": "%"},
      {"measurement": "Activity", "setting": "[19]", "value": 99, "unit": "%"},
      {"measurement": "Kd", "setting": "[20]", "value": "≥ 5", "unit": "µM"},
      {"measurement": "Activity", "setting": "SW-620 [21]", "value": 29.26, "unit": "%"},
      {"measurement": "Activity", "setting": "[22]", "value": 93, "unit": "%"},
      {"measurement": "Activity", "setting": "[23]", "value": 97, "unit": "%"},
      {"measurement": "Kd", "setting": "[24]", "value": "≥ 5", "unit": "µM"},
      {"measurement": "Activity", "setting": "[25]", "value": 80, "unit": "%"},
      {"measurement": "Kd", "setting": "[26]", "value": "≥ 5", "unit": "µM"},
      {"measurement": "Activity", "setting": "HT-29 [27]", "value": "Dose-dependent effect"},
      {"measurement": "Kd", "setting": "[28]", "value": "≥ 5", "unit": "µM"}
    ]}
  ]
}
